Source: ChEMBL document CHEMBL1275433 (Antimicrob Agents Chemother, 2008)
Converted amounts (≈) assume the structure as drawn.

Tests used:
DNA gyrase = DNA gyrase (Escherichia coli, UniProt P0AES4+P0AES6); assay: Inhibition of Escherichia coli DNA gyrase GyrA/GyrB; format: protein-complex assay
Procedure, shortened: (§1)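 Enzyme unit: protein needed for 50% supercoiling of 0.4 μg relaxed pBR322 DNA in 1 h at 37°C. Wild-type and mutant enzymes assayed in parallel on the same day under identical conditions. Repeated two to four times; representative values reported.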

[1] = molecular target: DNA gyrase subunit A/DNA gyrase subunit B (Mycobacterium tuberculosis (strain ATCC 25618 / H37Rv), UniProt P9WG45+P9WG47); assay: Inhibition of Mycobacterium tuberculosis DNA gyrase GyrA/GyrB; format: protein-complex assay; procedure, shortened: as §1
[2] = molecular target: DNA gyrase subunit A/DNA gyrase subunit B (Mycobacterium tuberculosis (strain ATCC 25618 / H37Rv)) (UniProt P9WG45+P9WG47)
[3] = test system: Mycolicibacterium smegmatis; assay: Antimicrobial activity against Mycobacterium smegmatis harboring DNA gyrase GyrB QRDR; format: functional, organism-based
Ehrlichia chaffeensis [4] = assay: Antimicrobial activity against Ehrlichia chaffeensis harboring DNA gyrase GyrA QRDR; format: functional
Borrelia burgdorferi [5] = assay: Antimicrobial activity against Borrelia burgdorferi harboring DNA gyrase GyrB QRDR; format: functional; conditions: Borreliella burgdorferi
Bacillus subtilis [6] = assay: Antimicrobial activity against Bacillus subtilis harboring DNA gyrase GyrA QRDR; format: functional
Pseudomonas aeruginosa [7] = assay: Antimicrobial activity against Pseudomonas aeruginosa harboring DNA gyrase GyrB QRDR; format: functional, organism-based
Staphylococcus aureus [8] = assay: Antimicrobial activity against Staphylococcus aureus harboring DNA gyrase GyrB QRDR; format: functional, organism-based
[9] = test system: Mycolicibacterium fortuitum; assay: Antimicrobial activity against Mycobacterium fortuitum harboring DNA gyrase GyrB QRDR; format: functional, organism-based
Streptococcus pneumoniae [10] = assay: Antimicrobial activity against Streptococcus pneumoniae harboring DNA gyrase GyrA QRDR; format: functional, organism-based
Helicobacter pylori [11] = assay: Antimicrobial activity against Helicobacter pylori 2 harboring DNA gyrase GyrA QRDR; format: functional
Enterococcus faecalis [12] = assay: Antimicrobial activity against Enterococcus faecalis harboring DNA gyrase GyrB QRDR; format: functional
Borrelia burgdorferi [13] = assay: Antimicrobial activity against Borrelia burgdorferi harboring DNA gyrase GyrA QRDR; format: functional; conditions: Borreliella burgdorferi
Salmonella typhimurium [14] = assay: Antimicrobial activity against Salmonella enterica Typhimurium harboring DNA gyrase GyrB QRDR; format: functional, Salmonella enterica subsp. enterica serovar Typhimurium
Bacillus subtilis [15] = assay: Antimicrobial activity against Bacillus subtilis harboring DNA gyrase GyrB QRDR; format: functional
Neisseria gonorrhoeae [16] = assay: Antimicrobial activity against Neisseria gonorrhoeae harboring DNA gyrase GyrA QRDR; format: functional
Bacteroides fragilis [17] = assay: Antimicrobial activity against Bacteroides fragilis harboring DNA gyrase GyrA QRDR; format: functional
Ehrlichia chaffeensis [18] = assay: Antimicrobial activity against Ehrlichia chaffeensis harboring DNA gyrase GyrB QRDR; format: functional
Haemophilus influenzae [19] = assay: Antimicrobial activity against Haemophilus influenzae harboring DNA gyrase GyrA QRDR; format: functional
Escherichia coli [20] = assay: Antimicrobial activity against Escherichia coli harboring DNA gyrase GyrA QRDR; format: functional, organism-based
Salmonella typhimurium [21] = assay: Antimicrobial activity against Salmonella enterica Typhimurium harboring DNA gyrase GyrA QRDR; format: functional, Salmonella enterica subsp. enterica serovar Typhimurium
Haemophilus influenzae [22] = assay: Antimicrobial activity against Haemophilus influenzae harboring DNA gyrase GyrB QRDR; format: functional
Staphylococcus aureus [23] = assay: Antimicrobial activity against Staphylococcus aureus harboring DNA gyrase GyrA QRDR; format: functional, organism-based
[24] = test system: Mycolicibacterium smegmatis; assay: Antimicrobial activity against Mycobacterium smegmatis harboring DNA gyrase GyrA QRDR; format: functional, organism-based
Klebsiella oxytoca [25] = assay: Antimicrobial activity against Klebsiella oxytoca harboring DNA gyrase GyrA QRDR; format: functional
Methylovorus [26] = assay: Antimicrobial activity against Methylovorus sp. harboring DNA gyrase GyrB QRDR; format: functional
Streptococcus pneumoniae [27] = assay: Antimicrobial activity against Streptococcus pneumoniae harboring DNA gyrase GyrB QRDR; format: functional, organism-based
Escherichia coli [28] = assay: Antimicrobial activity against Escherichia coli harboring DNA gyrase GyrB QRDR; format: functional, organism-based
Methylovorus [29] = assay: Antimicrobial activity against Methylovorus sp. harboring DNA gyrase GyrA QRDR; format: functional
Bacteroides fragilis [30] = assay: Antimicrobial activity against Bacteroides fragilis harboring DNA gyrase GyrB QRDR; format: functional
[31] = molecular target: DNA gyrase (Escherichia coli) (UniProt P0AES6+P0AES4)
Enterococcus faecalis [32] = assay: Antimicrobial activity against Enterococcus faecalis harboring DNA gyrase GyrA QRDR; format: functional
Helicobacter pylori [33] = assay: Antimicrobial activity against Helicobacter pylori harboring DNA gyrase GyrB QRDR; format: functional
Pseudomonas aeruginosa [34] = assay: Antimicrobial activity against Pseudomonas aeruginosa harboring DNA gyrase GyrA QRDR; format: functional, organism-based
Neisseria gonorrhoeae [35] = assay: Antimicrobial activity against Neisseria gonorrhoeae harboring DNA gyrase GyrB QRDR; format: functional
[36] = test system: Mycolicibacterium fortuitum; assay: Antimicrobial activity against Mycobacterium fortuitum harboring DNA gyrase GyrA QRDR; format: functional, organism-based
Helicobacter pylori [37] = assay: Antimicrobial activity against Helicobacter pylori 1 harboring DNA gyrase GyrA QRDR; format: functional
Klebsiella oxytoca [38] = assay: Antimicrobial activity against Klebsiella oxytoca harboring DNA gyrase GyrB QRDR; format: functional

DNA gyrase subunit A/DNA gyrase subunit B, sequence (P9WG45 whole entry): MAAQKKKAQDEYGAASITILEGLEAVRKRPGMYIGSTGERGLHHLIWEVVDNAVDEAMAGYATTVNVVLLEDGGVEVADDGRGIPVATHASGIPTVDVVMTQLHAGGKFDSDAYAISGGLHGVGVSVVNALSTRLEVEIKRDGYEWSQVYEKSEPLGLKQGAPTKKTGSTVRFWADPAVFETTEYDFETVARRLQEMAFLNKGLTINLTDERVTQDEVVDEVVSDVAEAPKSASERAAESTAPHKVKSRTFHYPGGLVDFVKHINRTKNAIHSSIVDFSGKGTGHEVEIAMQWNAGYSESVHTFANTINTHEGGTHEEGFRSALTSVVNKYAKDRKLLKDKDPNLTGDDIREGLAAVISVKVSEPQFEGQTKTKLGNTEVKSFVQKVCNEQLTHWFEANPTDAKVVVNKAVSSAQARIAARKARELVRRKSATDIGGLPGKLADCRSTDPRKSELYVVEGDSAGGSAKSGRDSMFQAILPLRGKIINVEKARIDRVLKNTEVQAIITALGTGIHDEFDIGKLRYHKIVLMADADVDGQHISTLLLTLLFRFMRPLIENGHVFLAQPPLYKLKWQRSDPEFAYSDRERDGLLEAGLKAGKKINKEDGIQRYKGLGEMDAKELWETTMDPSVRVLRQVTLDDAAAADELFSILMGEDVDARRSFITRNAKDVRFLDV
DNA gyrase subunit A/DNA gyrase subunit B, sequence (P9WG47 whole entry): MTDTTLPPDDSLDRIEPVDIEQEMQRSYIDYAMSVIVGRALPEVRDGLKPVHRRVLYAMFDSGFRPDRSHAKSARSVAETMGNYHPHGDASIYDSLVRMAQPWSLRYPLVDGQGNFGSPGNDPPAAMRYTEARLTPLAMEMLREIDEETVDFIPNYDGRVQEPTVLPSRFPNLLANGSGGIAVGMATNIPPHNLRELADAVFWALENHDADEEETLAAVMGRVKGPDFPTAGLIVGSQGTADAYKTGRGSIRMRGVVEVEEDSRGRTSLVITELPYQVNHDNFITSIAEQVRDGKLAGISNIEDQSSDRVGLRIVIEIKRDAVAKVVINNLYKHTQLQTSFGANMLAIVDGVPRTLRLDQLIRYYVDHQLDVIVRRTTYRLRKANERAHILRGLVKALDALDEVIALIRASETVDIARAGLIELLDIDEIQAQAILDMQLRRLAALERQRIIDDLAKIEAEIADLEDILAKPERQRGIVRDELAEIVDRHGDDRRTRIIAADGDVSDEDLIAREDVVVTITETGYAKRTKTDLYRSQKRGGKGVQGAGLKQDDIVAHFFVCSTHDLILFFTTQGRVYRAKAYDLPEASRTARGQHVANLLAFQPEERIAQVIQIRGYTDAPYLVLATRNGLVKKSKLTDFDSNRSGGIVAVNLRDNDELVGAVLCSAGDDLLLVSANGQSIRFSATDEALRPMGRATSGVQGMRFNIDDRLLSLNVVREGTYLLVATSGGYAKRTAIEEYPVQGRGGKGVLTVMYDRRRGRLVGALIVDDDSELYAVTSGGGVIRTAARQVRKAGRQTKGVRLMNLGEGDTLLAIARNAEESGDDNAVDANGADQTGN

For CCn1cc(C(=O)O)c(=O)c2cc(F)c(N3CCNCC3)nc21 [ENOXACIN], the IC50 (DNA gyrase) was 14 µM and the IC50 [1] was 156 µM.
COc1c(N2C[C@@H]3CCCN[C@@H]3C2)c(F)cc2c(=O)c(C(=O)O)cn(C3CC3)c12 [MOXIFLOXACIN] gave a CC25 [2] of 2 µM.
Work on CCn1cc(C(=O)O)c(=O)c2ccc(C)nc21 [NALIDIXIC ACID] yielded an IC50 [1] of 4750 µM.
CC1COc2c(N3CCN(C)CC3)c(F)cc3c(=O)c(C(=O)O)cn1c23 (centres undefined) [OFLOXACIN] was tested, and the IC50 [3] was 10 µg/mL (≈ 27.7 µM), the MIC50 [3] was 1 µg/mL (≈ 2.77 µM) and the MIC50 (Ehrlichia chaffeensis [4]) was 16 µg/mL (≈ 44.3 µM). For the same compound, the MIC50 (Borrelia burgdorferi [5]) was 8 µg/mL (≈ 22.1 µM), the MIC50 (Bacillus subtilis [6]) was 0.12 µg/mL (≈ 0.332 µM) and the IC50 (Pseudomonas aeruginosa [7]) was 0.5 µg/mL (≈ 1.38 µM). For the same compound, the MIC50 (Pseudomonas aeruginosa [7]) was 0.25 µg/mL (≈ 0.692 µM), the IC50 (Staphylococcus aureus [8]) was 10 µg/mL (≈ 27.7 µM) and the MIC50 (Staphylococcus aureus [8]) was 0.5 µg/mL (≈ 1.38 µM). The IC50 [9] was 1 µg/mL (≈ 2.77 µM), the MIC50 [9] was 0.06 µg/mL (≈ 0.166 µM) and the IC50 (Streptococcus pneumoniae [10]) was 40 µg/mL (≈ 111 µM). The MIC50 (Streptococcus pneumoniae [10]) was 1 µg/mL (≈ 2.77 µM), the MIC50 (Helicobacter pylori [11]) was 0.25 µg/mL (≈ 0.692 µM) and the MIC50 (Enterococcus faecalis [12]) was 1 µg/mL (≈ 2.77 µM). The MIC50 (Borrelia burgdorferi [13]) was 8 µg/mL (≈ 22.1 µM), the MIC50 (Salmonella typhimurium [14]) was 0.01 µg/mL (≈ 0.0277 µM) and the MIC50 (Bacillus subtilis [15]) was 0.12 µg/mL (≈ 0.332 µM). The MIC50 (Neisseria gonorrhoeae [16]) was 0.008 µg/mL (≈ 0.0221 µM), the MIC50 (Bacteroides fragilis [17]) was 4 µg/mL (≈ 11.1 µM) and the MIC50 (Ehrlichia chaffeensis [18]) was 16 µg/mL (≈ 44.3 µM). The MIC50 (Haemophilus influenzae [19]) was 0.01 µg/mL (≈ 0.0277 µM), the IC50 (Escherichia coli [20]) was 0.3 µg/mL (≈ 0.83 µM) and the MIC50 (Escherichia coli [20]) was 0.01 µg/mL (≈ 0.0277 µM). For the same compound, the MIC50 (Salmonella typhimurium [21]) was 0.01 µg/mL (≈ 0.0277 µM), the MIC50 (Haemophilus influenzae [22]) was 0.012 µg/mL (≈ 0.0332 µM) and the IC50 (Staphylococcus aureus [23]) was 10 µg/mL (≈ 27.7 µM). It also gave an MIC50 (Staphylococcus aureus [23]) of 0.5 µg/mL (≈ 1.38 µM), an IC50 [24] of 10 µg/mL (≈ 27.7 µM) and an MIC50 [24] of 1 µg/mL (≈ 2.77 µM). The MIC50 (Klebsiella oxytoca [25]) was 0.01 µg/mL (≈ 0.0277 µM), the MIC50 (Methylovorus [26]) was 0.8 µg/mL (≈ 2.21 µM) and the IC50 (Streptococcus pneumoniae [27]) was 40 µg/mL (≈ 111 µM). For the same compound, the MIC50 (Streptococcus pneumoniae [27]) was 1 µg/mL (≈ 2.77 µM), the IC50 (Escherichia coli [28]) was 0.3 µg/mL (≈ 0.83 µM) and the MIC50 (Escherichia coli [28]) was 0.01 µg/mL (≈ 0.0277 µM). It also gave an MIC50 (Methylovorus [29]) of 0.8 µg/mL (≈ 2.21 µM), an MIC50 (Bacteroides fragilis [30]) of 4 µg/mL (≈ 11.1 µM) and a CC25 [2] of 7 µM. The IC50 [1] was 28 µM, the CC25 [31] was 0.2 µM and the MIC50 (Enterococcus faecalis [32]) was 1 µg/mL (≈ 2.77 µM). For the same compound, the MIC50 (Helicobacter pylori [33]) was 0.25 µg/mL (≈ 0.692 µM), the IC50 (Pseudomonas aeruginosa [34]) was 0.5 µg/mL (≈ 1.38 µM) and the MIC50 (Pseudomonas aeruginosa [34]) was 0.25 µg/mL (≈ 0.692 µM). The MIC50 (Neisseria gonorrhoeae [35]) was 0.008 µg/mL (≈ 0.0221 µM), the IC50 [36] was 1 µg/mL (≈ 2.77 µM) and the MIC50 [36] was 0.06 µg/mL (≈ 0.166 µM). For the same compound, the MIC50 (Helicobacter pylori [37]) was 0.06 µg/mL (≈ 0.166 µM) and the MIC50 (Klebsiella oxytoca [38]) was 0.01 µg/mL (≈ 0.0277 µM).
